Data as given in ChEMBL document CHEMBL5303300, “EUbOPEN Chemogenomics Library - Multiplex” (2023).
Values joined by “and” are separate entries in the source; they are usually repeats but may differ in a detail not shown here. Equal values may be shown once.

System: Fibroblast
Assay: Multiplex assay against human fibroblast
Type: toxicity, cell-based
Conditions: number of replicates 2
Procedure, shortened: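 Imaging took place on a CQ1 microscope at 37°C and 5% CO2 once compound had been added to live cells stained at seeding with Hoechst33342, BioTracker Green Microtubule Cytoskeleton Dye, MitoTracker Red and Annexin V Alexa Fluor 680. CellPathfinder machine-learning gating classed cells as Hoechst high-intensity objects or normal cells, classed normal cells as having healthy, pyknosed or fragmented nuclei, and classed pyknosed cells as mitotic or apoptotic. Tubulin, mitochondrial-mass and membrane-permeability phenotypes are per cents of the healthy-nucleus cells.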

[1] = 12 h, 1 µM, compound concentration 1 uM
[2] = 12 h, 10 µM, compound concentration 10 uM
[3] = 24 h, 1 µM, compound concentration 1 uM
[4] = 24 h, 10 µM, compound concentration 10 uM
[5] = 48 h, 1 µM, compound concentration 1 uM
[6] = 48 h, 10 µM, compound concentration 10 uM

CC1=C(C)C(=O)C(C(C)(C)CC(=O)N(CCCCSC[C@H]2O[C@@H](n3cnc4c(N)ncnc43)[C@H](O)[C@@H]2O)Cc2cccc(-c3ccc(Cl)cc3)c2)=C(C)C1=O
Population Apoptotic (%) [1]: 43% and 35% | Population Fragmented Nuclei (%) [1]: 13% and 7% | Population Healthy Nuclei (%) [1]: 72% and 77% | Population Hoechst High Intensity Objects (%) [1]: 0% | Population Membrane Permeable-Phenotype (%) [1]: 1% and 6% | Population Mitochondria Different-Phenotype (%) [1]: 0% and 1% | Population Mitotic Cells (%) [1]: 56% and 64% | Population Normal (%) [1]: 100% | Population Pyknosed Nuclei (%) [1]: 14% | Population Tubulin-Different-Phenotype (%) [1]: 34% and 18% | Total Cell Count [1]: 228 and 306 | Population Apoptotic (%) [2]: 36% and 30% | Population Fragmented Nuclei (%) [2]: 11% and 17% | Population Healthy Nuclei (%) [2]: 76% and 62% | Population Hoechst High Intensity Objects (%) [2]: 0% and 1% | Population Membrane Permeable-Phenotype (%) [2]: 18% and 15% | Population Mitochondria Different-Phenotype (%) [2]: 4% and 3% | Population Mitotic Cells (%) [2]: 63% and 69% | Population Normal (%) [2]: 100% and 99% | Population Pyknosed Nuclei (%) [2]: 11% and 19% | Population Tubulin-Different-Phenotype (%) [2]: 73% and 74% | Total Cell Count [2]: 186 and 201 | Population Apoptotic (%) [3]: 57% and 51% | Population Fragmented Nuclei (%) [3]: 8% and 9% | Population Healthy Nuclei (%) [3]: 85% and 79% | Population Hoechst High Intensity Objects (%) [3]: 0% | Population Membrane Permeable-Phenotype (%) [3]: 5% and 2% | Population Mitochondria Different-Phenotype (%) [3]: 2% and 1% | Population Mitotic Cells (%) [3]: 42% and 48% | Population Normal (%) [3]: 99% and 100% | Population Pyknosed Nuclei (%) [3]: 5% and 11% | Population Tubulin-Different-Phenotype (%) [3]: 24% and 12% | Total Cell Count [3]: 235 and 305 | Population Apoptotic (%) [4]: 46% and 45% | Population Fragmented Nuclei (%) [4]: 13% and 14% | Population Healthy Nuclei (%) [4]: 78% and 68% | Population Hoechst High Intensity Objects (%) [4]: 0% | Population Membrane Permeable-Phenotype (%) [4]: 4% and 8% | Population Mitochondria Different-Phenotype (%) [4]: 13% and 17% | Population Mitotic Cells (%) [4]: 53% and 54% | Population Normal (%) [4]: 100% and 99% | Population Pyknosed Nuclei (%) [4]: 8% and 17% | Population Tubulin-Different-Phenotype (%) [4]: 78% and 83% | Total Cell Count [4]: 182 and 183 | Population Apoptotic (%) [5]: 50% | Population Fragmented Nuclei (%) [5]: 12% and 13% | Population Healthy Nuclei (%) [5]: 83% and 81% | Population Hoechst High Intensity Objects (%) [5]: 0% | Population Membrane Permeable-Phenotype (%) [5]: 3% and 1% | Population Mitochondria Different-Phenotype (%) [5]: 0% | Population Mitotic Cells (%) [5]: 50% | Population Normal (%) [5]: 99% | Population Pyknosed Nuclei (%) [5]: 3% and 5% | Population Tubulin-Different-Phenotype (%) [5]: 13% and 5% | Total Cell Count [5]: 257 and 316 | Population Apoptotic (%) [6]: 71% and 65% | Population Fragmented Nuclei (%) [6]: 18% and 20% | Population Healthy Nuclei (%) [6]: 74% and 69% | Population Hoechst High Intensity Objects (%) [6]: 0% | Population Membrane Permeable-Phenotype (%) [6]: 0% and 5% | Population Mitochondria Different-Phenotype (%) [6]: 6% and 13% | Population Mitotic Cells (%) [6]: 28% and 35% | Population Normal (%) [6]: 100% | Population Pyknosed Nuclei (%) [6]: 7% and 10% | Population Tubulin-Different-Phenotype (%) [6]: 76% and 69% | Total Cell Count [6]: 197

CC(C)S(=O)(=O)c1ccccc1Nc1nc(N[C@@H]2CCCN(CCCCCCCNC(=O)COc3cccc4c3C(=O)N(C3CCC(=O)N(C)C3=O)C4=O)C2)ncc1Cl (stereo partly specified)
Population Apoptotic (%) [1]: 58% and 50% | Population Fragmented Nuclei (%) [1]: 7% and 16% | Population Healthy Nuclei (%) [1]: 50% and 56% | Population Hoechst High Intensity Objects (%) [1]: 0% and 1% | Population Membrane Permeable-Phenotype (%) [1]: 10% and 9% | Population Mitochondria Different-Phenotype (%) [1]: 5% and 6% | Population Mitotic Cells (%) [1]: 41% and 49% | Population Normal (%) [1]: 100% and 98% | Population Pyknosed Nuclei (%) [1]: 42% and 27% | Population Tubulin-Different-Phenotype (%) [1]: 58% and 39% | Total Cell Count [1]: 178 and 249 | Population Apoptotic (%) [2]: 63% and 51% | Population Fragmented Nuclei (%) [2]: 9% and 14% | Population Healthy Nuclei (%) [2]: 42% and 36% | Population Hoechst High Intensity Objects (%) [2]: 0% | Population Membrane Permeable-Phenotype (%) [2]: 33% and 29% | Population Mitochondria Different-Phenotype (%) [2]: 24% and 26% | Population Mitotic Cells (%) [2]: 36% and 49% | Population Normal (%) [2]: 100% and 99% | Population Pyknosed Nuclei (%) [2]: 47% and 48% | Population Tubulin-Different-Phenotype (%) [2]: 24% and 17% | Total Cell Count [2]: 191 and 207 | Population Apoptotic (%) [3]: 81% and 86% | Population Fragmented Nuclei (%) [3]: 16% and 21% | Population Healthy Nuclei (%) [3]: 39% and 36% | Population Hoechst High Intensity Objects (%) [3]: 0% | Population Membrane Permeable-Phenotype (%) [3]: 13% and 8% | Population Mitochondria Different-Phenotype (%) [3]: 6% and 5% | Population Mitotic Cells (%) [3]: 18% and 14% | Population Normal (%) [3]: 99% and 100% | Population Pyknosed Nuclei (%) [3]: 43% and 42% | Population Tubulin-Different-Phenotype (%) [3]: 25% and 18% | Total Cell Count [3]: 189 and 238 | Population Apoptotic (%) [4]: 76% and 74% | Population Fragmented Nuclei (%) [4]: 15% and 16% | Population Healthy Nuclei (%) [4]: 37% and 28% | Population Hoechst High Intensity Objects (%) [4]: 0% | Population Membrane Permeable-Phenotype (%) [4]: 20% and 9% | Population Mitochondria Different-Phenotype (%) [4]: 52% and 73% | Population Mitotic Cells (%) [4]: 23% and 25% | Population Normal (%) [4]: 99% | Population Pyknosed Nuclei (%) [4]: 47% and 55% | Population Tubulin-Different-Phenotype (%) [4]: 50% and 36% | Total Cell Count [4]: 193 and 186 | Population Apoptotic (%) [5]: 86% and 96% | Population Fragmented Nuclei (%) [5]: 15% and 24% | Population Healthy Nuclei (%) [5]: 46% and 36% | Population Hoechst High Intensity Objects (%) [5]: 0% and 1% | Population Membrane Permeable-Phenotype (%) [5]: 19% and 21% | Population Mitochondria Different-Phenotype (%) [5]: 4% and 6% | Population Mitotic Cells (%) [5]: 13% and 3% | Population Normal (%) [5]: 100% and 98% | Population Pyknosed Nuclei (%) [5]: 38% | Population Tubulin-Different-Phenotype (%) [5]: 24% and 27% | Total Cell Count [5]: 178 and 207 | Population Apoptotic (%) [6]: 85% and 88% | Population Fragmented Nuclei (%) [6]: 14% and 22% | Population Healthy Nuclei (%) [6]: 35% and 28% | Population Hoechst High Intensity Objects (%) [6]: 1% | Population Membrane Permeable-Phenotype (%) [6]: 7% and 16% | Population Mitochondria Different-Phenotype (%) [6]: 37% and 27% | Population Mitotic Cells (%) [6]: 14% and 11% | Population Normal (%) [6]: 98% | Population Pyknosed Nuclei (%) [6]: 50% and 49% | Population Tubulin-Different-Phenotype (%) [6]: 70% and 53% | Total Cell Count [6]: 184 and 191

CS(=O)(=O)c1ccc(C(=O)Nc2cc(F)cc(COc3ccc(Br)cc3CN3CC[C@H](O)C3)c2)c(Cl)c1.O=CO
Population Apoptotic (%) [1]: 47% and 46% | Population Healthy Nuclei (%) [1]: 54% and 67% | Population Mitotic Cells (%) [1]: 52% and 53% | Population Pyknosed Nuclei (%) [1]: 32% and 19% | Total Cell Count [1]: 177 and 249 | Population Apoptotic (%) [2]: 54% and 58% | Population Fragmented Nuclei (%) [2]: 16% and 19% | Population Healthy Nuclei (%) [2]: 51% and 54% | Population Mitotic Cells (%) [2]: 45% and 41% | Population Pyknosed Nuclei (%) [2]: 31% and 26% | Total Cell Count [2]: 197 and 232 | Population Apoptotic (%) [3]: 56% and 57% | Population Fragmented Nuclei (%) [3]: 17% and 22% | Population Healthy Nuclei (%) [3]: 55% and 57% | Population Mitotic Cells (%) [3]: 43% and 42% | Population Pyknosed Nuclei (%) [3]: 26% and 20% | Total Cell Count [3]: 195 and 268 | Population Fragmented Nuclei (%) [4]: 18% | Population Healthy Nuclei (%) [4]: 57% and 54% | Population Mitotic Cells (%) [4]: 9% and 16% | Population Pyknosed Nuclei (%) [4]: 23% and 22% | Total Cell Count [4]: 187 and 243 | Population Apoptotic (%) [5]: 76% | Population Fragmented Nuclei (%) [5]: 21% | Population Healthy Nuclei (%) [5]: 57% and 61% | Population Mitotic Cells (%) [5]: 21% and 23% | Population Pyknosed Nuclei (%) [5]: 20% and 14% | Total Cell Count [5]: 201 and 289 | Population Apoptotic (%) [6]: 97% | Population Fragmented Nuclei (%) [6]: 17% and 19% | Population Healthy Nuclei (%) [6]: 54% | Population Mitotic Cells (%) [6]: 2% and 7% | Population Pyknosed Nuclei (%) [6]: 28% and 25% | Total Cell Count [6]: 144 and 211
